Here are results for 16 compounds from ChEMBL document CHEMBL4619797, “Antiglioma Activity of Aryl and Amido-Aryl Acetamidine Derivatives Targeting iNOS: Synthesis and Biological Evaluation” (ACS Med Chem Lett, 2020).

Structures are written as SMILES. Activity calls are given as the source filed them. No cut-off for these calls is given here.

Data set [1] concerns the target T1, Nitric oxide synthase, inducible (Homo sapiens, UniProt P35228). Briefly: Inhibition of recombinant N-terminal His-tagged human iNOS expressed in Escherichia coli at 1 uM using L-arginine as substrate preincubated for 15 mins followed by NADPH addition and measured after 20 mins by OPA/NAC reagent based HPLC-fluorimetric analysis relative to control. In a few lines:
(§1)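 Primary screen: percent inhibition of iNOS and nNOS measured at 1 μM compound; mean ± SD of triplicate experiments.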

Data set [2] has as its target T2, Nitric oxide synthase 1 (Homo sapiens, UniProt P29475). Briefly: Inhibition of recombinant human nNOS expressed in Escherichia coli at 1 uM using L-arginine as substrate preincubated for 15 mins followed by NADPH addition and measured after 20 mins by OPA/NAC reagent based HPLC-fluorimetric analysis relative to control. In outline: as §1
Data set [3] concerns the target T3, Nitric oxide synthase 3 (Homo sapiens) (UniProt P29474).
T3 sequence (whole entry): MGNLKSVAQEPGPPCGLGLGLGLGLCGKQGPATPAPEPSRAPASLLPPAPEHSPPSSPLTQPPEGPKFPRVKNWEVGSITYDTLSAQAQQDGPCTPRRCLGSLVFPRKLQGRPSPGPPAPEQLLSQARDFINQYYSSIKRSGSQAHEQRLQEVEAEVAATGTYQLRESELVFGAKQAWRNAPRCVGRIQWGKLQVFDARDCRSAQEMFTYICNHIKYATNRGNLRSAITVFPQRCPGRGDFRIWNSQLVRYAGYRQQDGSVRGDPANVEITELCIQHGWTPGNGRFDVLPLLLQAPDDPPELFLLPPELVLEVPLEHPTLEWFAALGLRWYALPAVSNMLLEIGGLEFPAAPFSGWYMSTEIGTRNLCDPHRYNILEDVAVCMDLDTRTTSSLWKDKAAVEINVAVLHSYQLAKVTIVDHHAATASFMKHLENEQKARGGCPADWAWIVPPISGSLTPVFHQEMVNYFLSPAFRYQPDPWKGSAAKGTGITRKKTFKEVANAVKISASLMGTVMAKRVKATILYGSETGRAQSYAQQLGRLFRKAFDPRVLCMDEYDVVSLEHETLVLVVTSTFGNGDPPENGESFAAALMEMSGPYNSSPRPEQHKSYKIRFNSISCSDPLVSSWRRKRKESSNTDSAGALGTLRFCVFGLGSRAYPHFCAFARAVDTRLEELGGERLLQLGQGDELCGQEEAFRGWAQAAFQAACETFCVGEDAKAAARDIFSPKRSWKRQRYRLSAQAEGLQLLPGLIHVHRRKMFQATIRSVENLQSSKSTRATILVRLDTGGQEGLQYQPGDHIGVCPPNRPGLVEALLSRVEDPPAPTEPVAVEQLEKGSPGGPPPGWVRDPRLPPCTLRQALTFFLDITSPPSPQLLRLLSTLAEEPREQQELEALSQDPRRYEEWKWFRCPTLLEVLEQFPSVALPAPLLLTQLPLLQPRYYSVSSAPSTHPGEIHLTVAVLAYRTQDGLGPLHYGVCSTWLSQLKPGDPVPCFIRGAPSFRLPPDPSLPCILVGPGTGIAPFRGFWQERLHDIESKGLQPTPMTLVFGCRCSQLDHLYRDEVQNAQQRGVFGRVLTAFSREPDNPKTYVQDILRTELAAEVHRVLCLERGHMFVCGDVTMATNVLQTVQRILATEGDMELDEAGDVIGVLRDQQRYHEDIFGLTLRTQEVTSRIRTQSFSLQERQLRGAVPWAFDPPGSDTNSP
Briefly: Inhibition of human eNOS at 10 uM using L-arginine as substrate preincubated for 15 mins followed by NADPH addition and measured after 20 mins by OPA/NAC reagent based HPLC-fluorimetric analysis relative to control. In a few lines:
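eNOS percent inhibition screened at 10 μM compound; mean ± SD of triplicate experiments.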

Data set [4] has as its system C6. Briefly: Antiproliferative activity against rat C6 cells assessed as inhibition of cell proliferation at 500 uM after 24 hrs by MTT assay. The format is functional, cell-based. In outline:
(§2)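 C6 rat glioma cells exposed 24 h to increasing concentrations (0–1500 μM); metabolic activity by MTT, expressed as percent of untreated cultures (100%); means ± SD of three replicates.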
A general note: Tetrazolium dyes change colour on reduction, which living cells bring about.

The target in data set [5] is T1, Nitric oxide synthase, inducible. Briefly: Inhibition of recombinant N-terminal His-tagged human iNOS expressed in Escherichia coli using L-arginine as substrate preincubated for 15 mins followed by NADPH addition and measured after 20 mins by OPA/NAC reagent based HPLC-fluorimetric analysis. In outline:
(§3)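 IC50 against human iNOS, nNOS and eNOS from experiments in triplicate at seven different concentrations; mean ± SD reported.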

Data set [6] concerns the target T2, Nitric oxide synthase 1. Briefly: Inhibition of recombinant human nNOS expressed in Escherichia coli using L-arginine as substrate preincubated for 15 mins followed by NADPH addition and measured after 20 mins by OPA/NAC reagent based HPLC-fluorimetric analysis. In a few lines: as §3
The next data set has as its target T4, Nitric oxide synthase 3 (Homo sapiens, UniProt P29474).
T4 sequence (P29474 whole entry): T3 sequence (whole entry)
Briefly: Inhibition of human eNOS using L-argininge as substrate preincubated for 15 mins followed by NADPH addition and measured after 20 mins by OPA/NAC reagent based HPLC analysis. In a few lines: as §3

For data set [7], the target named is Nitric oxide sythases; iNOS & nNOS (Homo sapiens) (UniProt P29475+P35228). Briefly: Selectivity index, ratio of IC50 for recombinant human nNOS expressed in Escherichia coli to IC50 for recombinant N-terminal His-tagged human iNOS expressed in Escherichia coli. In a few lines:
(§4)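 Ratio of IC50 values for human eNOS or nNOS to that for human iNOS, each IC50 from triplicate runs at seven concentrations.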

The species named for another data set is Homo sapiens. Briefly: Selectivity index, ratio of IC50 for recombinant human eNOS to IC50 for recombinant N-terminal His-tagged human iNOS expressed in Escherichia coli. In outline:
as §4

Data set [8] in a line: Cytotoxicity against rat CTX/TNA2 cells assessed as reduction in cell metabolic activity at 1500 uM after 24 hrs by MTT assay. The format is ADME, cell-based. In a few lines: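 Rat astrocytes (CTX) exposed 24 h to increasing concentrations up to 1500 μM; metabolic activity by MTT, expressed as percent of untreated (0 μM) cultures set at 100%; means ± SD of three replicates.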

Data set [9] relates to C6. Briefly: Antiproliferative activity against rat C6 cells assessed as reduction in cell metabolic activity after 24 hrs by MTT assay. The format is functional, cell-based. In outline:
as §2

For data set [10], the system named is C6. Briefly: Antiproliferative activity against rat C6 cells assessed as cell metabolic activity at 50 uM after 24 hrs by MTT assay relative to control. The format is functional. In outline:
as §2

Data set [11] deals with C6. Briefly: Antiproliferative activity against rat C6 cells assessed as cell metabolic activity at 750 uM after 24 hrs by MTT assay relative to control. It is filed as functional. In outline: as §2
Data set [12] concerns C6. Briefly: Antiproliferative activity against rat C6 cells assessed as cell metabolic activity at 1000 uM after 24 hrs by MTT assay relative to control. The format is functional. In outline:
as §2

Data set [13] concerns C6. Briefly: Antiproliferative activity against rat C6 cells assessed as cell metabolic activity at 1500 uM after 24 hrs by MTT assay relative to control. The format is functional. In outline:
as §2

In data set [14] the test system is C6. Briefly: Antiproliferative activity against rat C6 cells assessed as inhibition of cell proliferation at 500 uM after 24 hrs by MTT assay relative to control. As to conditions: C6, 24 h. It is filed as functional. In outline: as §2
The subject of data set [15] is C6. Briefly: Antiproliferative activity against rat C6 cells assessed as increase in LDH release after 24 hrs by CytoTox 96 Non-Radioactive assay. The format is functional, cell-based.
Data set [16] deals with C6. Briefly: Antiproliferative activity against rat C6 cells assessed as LDH release at 250 uM after 24 hrs by CytoTox 96 Non-Radioactive assay (reference value: 13.49%). The format is functional. (In general: LDH in the medium is a marker of cell lysis.)
Data set [17] deals with C6. Briefly: Antiproliferative activity against rat C6 cells assessed as LDH release at 500 to 1000 uM after 24 hrs by CytoTox 96 Non-Radioactive assay (reference value: 13.49%). The format is functional.

T2 sequence (P29475 whole entry): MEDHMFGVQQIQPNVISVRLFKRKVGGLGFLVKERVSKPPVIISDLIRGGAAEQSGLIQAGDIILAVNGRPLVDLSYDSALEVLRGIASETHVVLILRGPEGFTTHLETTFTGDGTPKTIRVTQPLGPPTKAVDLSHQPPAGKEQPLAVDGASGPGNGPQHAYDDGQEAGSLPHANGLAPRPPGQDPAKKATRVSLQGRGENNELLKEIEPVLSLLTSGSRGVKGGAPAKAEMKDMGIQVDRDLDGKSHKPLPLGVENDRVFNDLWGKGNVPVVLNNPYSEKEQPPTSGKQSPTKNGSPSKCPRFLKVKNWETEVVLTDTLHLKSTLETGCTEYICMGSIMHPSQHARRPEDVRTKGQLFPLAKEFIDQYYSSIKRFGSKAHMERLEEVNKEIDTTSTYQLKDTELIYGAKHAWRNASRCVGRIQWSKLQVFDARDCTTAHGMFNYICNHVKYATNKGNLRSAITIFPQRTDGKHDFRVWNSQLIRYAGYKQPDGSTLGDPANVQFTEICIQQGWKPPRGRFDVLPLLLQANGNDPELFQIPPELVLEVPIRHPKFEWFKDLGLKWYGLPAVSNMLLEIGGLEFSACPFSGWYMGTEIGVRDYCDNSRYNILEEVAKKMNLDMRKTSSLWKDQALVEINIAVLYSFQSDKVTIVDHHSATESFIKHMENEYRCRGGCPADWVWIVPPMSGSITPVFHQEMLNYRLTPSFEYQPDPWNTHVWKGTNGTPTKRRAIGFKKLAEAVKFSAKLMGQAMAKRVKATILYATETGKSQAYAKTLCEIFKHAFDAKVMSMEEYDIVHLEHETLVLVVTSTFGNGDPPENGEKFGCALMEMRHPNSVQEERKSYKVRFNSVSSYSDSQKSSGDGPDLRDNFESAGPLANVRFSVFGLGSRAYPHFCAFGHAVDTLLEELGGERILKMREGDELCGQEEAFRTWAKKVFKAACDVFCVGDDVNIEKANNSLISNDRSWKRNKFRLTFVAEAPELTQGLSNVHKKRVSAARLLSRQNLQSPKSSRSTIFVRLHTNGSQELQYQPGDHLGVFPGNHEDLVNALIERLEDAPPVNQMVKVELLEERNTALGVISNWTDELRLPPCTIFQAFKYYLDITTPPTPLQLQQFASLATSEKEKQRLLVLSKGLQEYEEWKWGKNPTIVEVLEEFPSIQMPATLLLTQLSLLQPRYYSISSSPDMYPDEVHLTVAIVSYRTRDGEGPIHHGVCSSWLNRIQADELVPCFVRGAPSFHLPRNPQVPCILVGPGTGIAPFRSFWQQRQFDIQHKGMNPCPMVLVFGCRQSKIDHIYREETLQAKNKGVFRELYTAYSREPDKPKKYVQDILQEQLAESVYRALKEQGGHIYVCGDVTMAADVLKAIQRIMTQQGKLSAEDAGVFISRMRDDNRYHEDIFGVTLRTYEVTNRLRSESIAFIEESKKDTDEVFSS
T1 sequence (P35228 whole entry): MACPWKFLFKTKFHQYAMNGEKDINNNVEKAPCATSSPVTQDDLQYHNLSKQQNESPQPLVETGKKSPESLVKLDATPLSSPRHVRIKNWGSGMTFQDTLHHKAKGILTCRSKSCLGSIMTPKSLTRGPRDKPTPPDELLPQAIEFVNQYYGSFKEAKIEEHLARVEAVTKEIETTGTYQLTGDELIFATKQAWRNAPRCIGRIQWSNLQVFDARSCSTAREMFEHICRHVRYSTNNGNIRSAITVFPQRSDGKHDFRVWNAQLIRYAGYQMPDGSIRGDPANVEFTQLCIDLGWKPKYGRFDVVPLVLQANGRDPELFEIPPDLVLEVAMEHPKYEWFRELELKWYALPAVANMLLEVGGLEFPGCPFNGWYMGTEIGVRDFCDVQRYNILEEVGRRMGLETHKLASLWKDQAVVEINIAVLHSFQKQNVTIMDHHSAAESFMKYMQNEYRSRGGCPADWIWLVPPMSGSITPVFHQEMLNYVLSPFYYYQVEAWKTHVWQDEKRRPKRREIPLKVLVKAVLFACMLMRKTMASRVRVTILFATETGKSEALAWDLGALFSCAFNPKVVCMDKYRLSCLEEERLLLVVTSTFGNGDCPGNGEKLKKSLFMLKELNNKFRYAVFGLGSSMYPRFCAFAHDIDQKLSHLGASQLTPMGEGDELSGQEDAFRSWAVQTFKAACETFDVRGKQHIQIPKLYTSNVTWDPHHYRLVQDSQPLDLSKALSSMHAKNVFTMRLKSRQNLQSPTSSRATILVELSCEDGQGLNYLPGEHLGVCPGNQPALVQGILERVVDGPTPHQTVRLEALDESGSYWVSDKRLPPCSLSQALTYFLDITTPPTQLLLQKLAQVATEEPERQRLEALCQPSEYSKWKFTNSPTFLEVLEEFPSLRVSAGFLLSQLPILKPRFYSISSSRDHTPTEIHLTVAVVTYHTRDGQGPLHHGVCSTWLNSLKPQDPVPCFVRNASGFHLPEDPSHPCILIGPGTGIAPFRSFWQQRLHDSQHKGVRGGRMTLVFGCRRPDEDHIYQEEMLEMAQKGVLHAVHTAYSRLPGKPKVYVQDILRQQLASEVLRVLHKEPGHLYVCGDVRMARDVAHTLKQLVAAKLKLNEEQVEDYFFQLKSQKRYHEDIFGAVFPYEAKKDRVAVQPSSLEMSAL
Chain of Nitric oxide sythases; iNOS & nNOS (Homo sapiens) (P29475 whole entry, looked up): as the sequence (P29475 whole entry) above
Chain of Nitric oxide sythases; iNOS & nNOS (Homo sapiens) (P35228 whole entry, looked up): as the sequence (P35228 whole entry) above

As to `CC(=N)Nc1nc(-c2ccccc2)cs1`, the inhibition (usually the percentage by which the read-out fell short of the control) in data set [1] was 100%; on Nitric oxide synthase 1 [2] it was 2%; in data set [3], 14%.

For `CC(=N)NCc1ccc(F)cc1`, the inhibition amounted to 93% in [1], 0% at Nitric oxide synthase 1 [2] and 5% in [3].

Consider `CC(=N)NCc1ccc(C(=O)O)cc1`, for which the inhibition in data set [1] stood at 70%; on Nitric oxide synthase 1 [2], 0%; in [3], 4%.

For `CC(=N)NCc1cccc(CN)c1`, in the data set with C6 [4], the outcome was inactive.

For `CC(=N)NCc1cccc(CNC(=O)C2CCCN2)c1` (stereo not drawn), in the data set on C6 [4], the result was inactive.

`CC(=N)Nc1ccc(S(=O)(=O)Nc2nccs2)cc1`: the inhibition in data set [1] stood at 81%; on Nitric oxide synthase 1 [2], 47%; in data set [3], 3%.

As for `CC(=N)NCc1cccc(CNC(=O)CCC(=O)O)c1`, the IC50 – broadly, the midpoint of a concentration-inhibition curve – in data set [5] is 428 nM.

For the compound `Br.CC(=N)Nc1ccc(C(=O)Nc2ccc(F)cc2)cc1`, the figures for the inhibition (in [1]; at Nitric oxide synthase 1 [2]; in data set [3]) were 100%, 0% and 0%, respectively. Further, the IC50 in [5] was 11 nM; at Nitric oxide synthase 1 [6] it was 6200 nM; against Nitric oxide synthase 3 it was over 10000 nM. Besides, the figures for the Ratio IC50 (in data set [7]; in the data set filed under Homo sapiens) were 563 and over 900, respectively. The Activity entry was “Toxic” in data set [8]; “Dose-dependent effect” in the data set with C6 [9]; 86.45% in the data set on C6 [10]; 64.86% in the data set on C6 [11]; 65.22% with C6 [12]; 64.42% in the data set with C6 [13]. Also, the Activity entry in the data set on C6 [15] was “Dose-dependent effect”; with C6 [16], 22.48%; in the data set with C6 [17] it was 27%. In the data set on C6 [14], the inhibition at 500 µM is 31%.

With `CC(=N)Nc1nc(-c2ccc(Cl)cc2)cs1`, the figures for the inhibition (in data set [1]; on Nitric oxide synthase 1 [2]; in [3]) were 100%, 13% and 4%, respectively.

Consider `Cn1nnc2c(C(N)=O)ncn2c1=O` [TEMOZOLOMIDE], for which, in the data set on C6 [14], the inhibition at 500 µM came out at 12%.

As to `CC(=N)Nc1ccc(F)cc1`, the inhibition turned out to be 85% in data set [1], 10% at Nitric oxide synthase 1 [2] and 0% in data set [3].

Consider `CC(=N)NCc1ccc(C(=O)Nc2ccc(F)cc2)cc1`, for which the results for the inhibition (in data set [1]; at Nitric oxide synthase 1 [2]; in [3]) were 87%, 97% and 0%, respectively.

Turning to `CC(=N)Nc1ccc(C(=O)Nc2nccs2)cc1`, the inhibition in data set [1] is 84%; on Nitric oxide synthase 1 [2], 96%; in data set [3] it was 0%.

For the compound `CC(=N)NCc1ccc(C(=O)Nc2nccs2)cc1`, the figures for the inhibition (in data set [1]; on Nitric oxide synthase 1 [2]; in [3]) were 100%, 0% and 0%, respectively.

Turning to `CC(N)C(=O)Cc1cn[nH]c1` (stereo not drawn), the half-inhibitory concentration (IC50) in [5] came out at 681 nM.

With `CC(=N)Nc1ccc(C(=O)O)cc1`, the inhibition in [1] was 86%; on Nitric oxide synthase 1 [2] it was 14%; in data set [3] it was 62%.
